Legend:
[1] = target: T1, Retinoic acid receptor beta (Homo sapiens, UniProt P10826); experiment: Binding affinity towards retinoic acid receptor beta was determined using [3H]ATRA (5 nM) as radioligand
T1 sequence (P10826 whole entry): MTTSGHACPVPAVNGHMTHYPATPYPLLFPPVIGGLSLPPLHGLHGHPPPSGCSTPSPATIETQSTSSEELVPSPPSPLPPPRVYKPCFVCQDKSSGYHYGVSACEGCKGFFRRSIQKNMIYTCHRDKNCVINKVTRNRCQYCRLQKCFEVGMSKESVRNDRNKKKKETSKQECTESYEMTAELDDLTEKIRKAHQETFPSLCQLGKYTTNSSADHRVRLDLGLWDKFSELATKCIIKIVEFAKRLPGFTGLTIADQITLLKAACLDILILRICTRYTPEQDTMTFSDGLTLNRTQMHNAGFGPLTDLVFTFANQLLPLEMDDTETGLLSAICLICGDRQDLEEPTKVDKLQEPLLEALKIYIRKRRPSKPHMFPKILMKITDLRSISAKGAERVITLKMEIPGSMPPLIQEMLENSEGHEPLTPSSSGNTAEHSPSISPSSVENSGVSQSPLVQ

[2] = target: T2, Retinoic acid receptor gamma (Homo sapiens, UniProt P13631); experiment: Binding affinity towards retinoic acid receptor gamma was determined using [3H]ATRA (5 nM) as radioligand
T2 sequence (P13631 whole entry): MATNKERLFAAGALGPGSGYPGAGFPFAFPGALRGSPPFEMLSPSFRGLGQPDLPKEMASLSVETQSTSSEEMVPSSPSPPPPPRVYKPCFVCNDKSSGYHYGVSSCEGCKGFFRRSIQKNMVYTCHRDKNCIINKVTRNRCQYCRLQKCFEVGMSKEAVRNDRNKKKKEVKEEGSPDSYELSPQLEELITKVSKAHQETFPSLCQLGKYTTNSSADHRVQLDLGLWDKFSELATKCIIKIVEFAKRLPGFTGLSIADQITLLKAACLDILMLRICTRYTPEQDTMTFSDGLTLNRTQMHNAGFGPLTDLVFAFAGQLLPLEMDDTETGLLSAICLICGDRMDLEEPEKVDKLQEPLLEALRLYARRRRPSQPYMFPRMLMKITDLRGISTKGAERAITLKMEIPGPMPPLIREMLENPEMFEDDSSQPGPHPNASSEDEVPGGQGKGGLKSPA

[3] = target: T3, Retinoic acid receptor alpha (Homo sapiens, UniProt P10276); experiment: Binding affinity towards retinoic acid receptor alpha was determined using [3H]ATRA (5 nM) as radioligand
T3 sequence (P10276 whole entry): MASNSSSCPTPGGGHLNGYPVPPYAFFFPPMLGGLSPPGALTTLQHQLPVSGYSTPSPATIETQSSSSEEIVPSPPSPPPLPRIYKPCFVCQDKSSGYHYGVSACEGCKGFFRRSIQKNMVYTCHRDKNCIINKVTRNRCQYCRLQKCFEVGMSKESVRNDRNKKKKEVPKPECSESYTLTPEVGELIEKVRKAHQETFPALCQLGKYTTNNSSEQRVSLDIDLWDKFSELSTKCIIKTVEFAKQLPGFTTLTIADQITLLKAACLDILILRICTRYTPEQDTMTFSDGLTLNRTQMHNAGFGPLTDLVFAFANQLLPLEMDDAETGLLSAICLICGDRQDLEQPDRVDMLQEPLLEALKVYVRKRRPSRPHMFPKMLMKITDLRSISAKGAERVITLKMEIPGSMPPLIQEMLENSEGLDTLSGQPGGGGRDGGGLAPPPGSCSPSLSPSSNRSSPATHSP

[4] = target: T1, Retinoic acid receptor beta; experiment: Ability to inhibit TTNPB-induced transactivation at retinoic acid receptor beta
[5] = target: T3, Retinoic acid receptor alpha; experiment: Ability to inhibit TTNPB-induced transactivation at retinoic acid receptor alpha
[6] = target: T4, Retinoic acid receptor gamma (Homo sapiens) (UniProt P13631); experiment: Efficacy of TTNPB (10 nM) function at retinoic acid receptor gamma (10 uM)
T4 sequence (whole entry): T2 sequence (P13631 whole entry)
Procedure, shortened: (§1)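 In the RAR transactivation assay with 10 nM TTNPB, efficacy is the percent of TTNPB transcriptional activity antagonized at the highest dose tested (10⁴ nM). Each receptor subtype is tested separately.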

[7] = target: T5, Retinoic acid receptor beta (Homo sapiens) (UniProt P10826); experiment: Efficacy of TTNPB (10 nM) function at retinoic acid receptor beta (10 uM); procedure, shortened: as §1
T5 sequence (whole entry): T1 sequence (P10826 whole entry)

[8] = target: T6, Retinoic acid receptor alpha (Homo sapiens) (UniProt P10276); experiment: Efficacy of TTNPB (10 nM) function at retinoic acid receptor alpha, antagonized at highest dose tested (10⁴ nM); procedure, shortened: as §1
T6 sequence (whole entry): T3 sequence (P10276 whole entry)

[9] = target: T1, Retinoic acid receptor beta; experiment: Antagonist activity of TTNPB (10 nM) function at retinoic acid receptor beta; type: functional
Procedure, shortened: (§2)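 Transactivation assay run separately at RARα, RARβ and RARγ. Test compound is applied at varying concentrations against 10 nM TTNPB, held constant. Inhibition of TTNPB-driven transcriptional activation is measured, and IC50 is calculated as the half-maximal inhibition concentration.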

[10] = target: T3, Retinoic acid receptor alpha; experiment: Antagonist activity of TTNPB (10 nM) function at retinoic acid receptor alpha; type: functional; procedure, shortened: as §2
[11] = target: T2, Retinoic acid receptor gamma; experiment: Antagonist activity of TTNPB (10 nM) function at retinoic acid receptor gamma; type: functional; procedure, shortened: as §2
[12] = target: T2, Retinoic acid receptor gamma; experiment: Ability to inhibit TTNPB-induced transactivation at retinoic acid receptor gamma

Kd [1] [nM]	Kd [2] [nM]	Kd [3] [nM]	EC50 [4] [nM]	EC50 [5] [nM]	Efficacy [6] [%]	Efficacy [7] [%]	Efficacy [8] [%]	IC50 [9] [nM]	IC50 [10] [nM]	IC50 [11] [nM]	EC50 [12] [nM]	Structure (SMILES)
53	31	252			97	94	96					Cc1ccc(C2=CCC(C)(C)C=C2/C=C/C#Cc2ccc(C(=O)O)cc2)cc1
					96	92	93	22	210	5		Cc1ccc(C2=C(/C=C/C#Cc3ccc(C(=O)O)cc3)C(C)(C)CCC2)cc1
		17			98	97	91	20	31	3		Cc1ccc(C2=CCC(C)(C)c3ccc(C#Cc4ccc(C(=O)O)cc4)cc32)cc1

Continued, compound first:

Structure (SMILES)	Kd [1] [nM]	Kd [2] [nM]	Kd [3] [nM]	EC50 [4] [nM]	EC50 [5] [nM]	Efficacy [6] [%]	Efficacy [7] [%]	Efficacy [8] [%]	IC50 [9] [nM]	IC50 [10] [nM]	IC50 [11] [nM]	EC50 [12] [nM]
CC1=C(/C=C/C#Cc2ccc(C(=O)O)cc2)C(C)(C)CCC1	20	190	135	7	435							
CC1(C)C=C(/C=C/C#Cc2ccc(C(=O)O)cc2)C(c2ccc(C(C)(C)C)cc2)=CC1	87	> 1000	> 1000									
CCc1ccc(C2=C(/C=C/C#Cc3ccc(C(=O)O)cc3)C(C)(C)CCC2)cc1						95	96	97	40	220	3	
CC1(C)CCC(C)(C)c2cc(C/C=C/c3ccc(C(=O)O)cc3)ccc21	5	26	36	8	30							4
CC1(C)CCCC(c2ccc(C(C)(C)C)cc2)=C1/C=C/C#Cc1ccc(C(=O)O)cc1	25	331	875			95	96	94				

— ChEMBL document CHEMBL1134232, “Phenylcyclohexene and phenylcyclohexadiene substituted compounds having retinoid antagonist activity” (Bioorg Med Chem Lett, 2001)
